According to ChEMBL document CHEMBL4725388, “Characterization of Aminobenzylphenols as Protein Disulfide Isomerase Inhibitors in Glioblastoma Cell Lines” (J Med Chem, 2020):
Each block holds one molecule with its values, some of them ahead of it. Activity calls are given as the source filed them. The calls are words filed in the database; no cut-off is given here.

Assays:
[1] = molecular target: T1, Protein disulfide-isomerase (Homo sapiens, UniProt P07237); assay: Binding affinity to recombinant human wild-type N-terminal His-tagged PDIA1 expressed in Escherichia coli strain BL21(DE3) assessed as change in melting temperature at 100 uM by ROX dye based thermal shift assay
Target sequence in this assay (P07237 18-508 limits assumed): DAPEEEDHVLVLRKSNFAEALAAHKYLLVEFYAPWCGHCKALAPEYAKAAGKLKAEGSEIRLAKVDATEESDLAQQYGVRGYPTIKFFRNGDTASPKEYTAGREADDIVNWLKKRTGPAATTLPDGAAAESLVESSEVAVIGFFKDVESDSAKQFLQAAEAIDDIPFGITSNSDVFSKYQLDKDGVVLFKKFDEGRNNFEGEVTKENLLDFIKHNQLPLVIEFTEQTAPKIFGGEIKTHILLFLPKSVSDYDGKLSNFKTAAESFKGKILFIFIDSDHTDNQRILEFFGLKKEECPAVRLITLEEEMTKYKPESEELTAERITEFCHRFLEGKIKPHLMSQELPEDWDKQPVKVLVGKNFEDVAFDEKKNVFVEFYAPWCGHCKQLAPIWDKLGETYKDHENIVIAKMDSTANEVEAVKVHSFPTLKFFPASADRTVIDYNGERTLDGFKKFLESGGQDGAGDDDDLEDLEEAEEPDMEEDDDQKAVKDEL

[2] = molecular target: T1, Protein disulfide-isomerase; assay: Inhibition of recombinant human wild-type N-terminal His-tagged PDIA1 expressed in Escherichia coli strain BL21(DE3) assessed as ratio of Kinact to Ki using bovine insulin as substrate preincubated for 5 to 60 mins followed by substrate addition; details: time min 5-60
Procedure, shortened: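 Activity measured in PDI reductase assay (insulin substrate, absorbance followed over time) at several inhibitor concentrations and preincubation times of 5 to 60 minutes; kinact/KI derived from concentration- and time-dependent inhibition curves.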
Target sequence in this assay (P07237 18-508 limits assumed): as above

[3] = molecular target: T1, Protein disulfide-isomerase; assay: Inhibition of recombinant human wild-type N-terminal His-tagged PDIA1 expressed in Escherichia coli strain BL21(DE3) at 10 uM using bovine insulin as substrate preincubated for 1 hr followed by substrate addition in presence of N-acetyl cysteine
Procedure, shortened: (§1)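 Compound incubated with N-acetyl cysteine before addition to the PDI reductase assay with PDIA1, at a final compound concentration of 10 μM.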
Target sequence in this assay (P07237 18-508 limits assumed): as above

[4] = molecular target: T1, Protein disulfide-isomerase; assay: Inhibition of recombinant human wild-type N-terminal His-tagged PDIA1 expressed in Escherichia coli strain BL21(DE3) at 10 uM using bovine insulin as substrate preincubated for 1 hr followed by substrate addition in presence of glutathione
Procedure, shortened: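 Glutathione added to the PDI reaction buffer before 10 μM compound; screening done with 5 mM GSH, reductase assay DTT at 500 μM.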
Target sequence in this assay (P07237 18-508 limits assumed): as above

[5] = molecular target: T1, Protein disulfide-isomerase; assay: Binding affinity to recombinant human wild-type N-terminal His-tagged PDIA1 expressed in Escherichia coli strain BL21(DE3) assessed as adduct formation at 100 uM measured after 30 mins in presence of DTT by Q-TOF MS analysis
Procedure, shortened: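 Recombinant PDI at 10 μM incubated 30 min with 100 μM compound and 100 μM DTT before injection; adducts detected by quadrupole time-of-flight mass spectrometry.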
Target sequence in this assay (P07237 18-508 limits assumed): as above

[6] = molecular target: T1, Protein disulfide-isomerase; assay: Inhibition of recombinant human wild-type N-terminal His-tagged PDIA1 expressed in Escherichia coli strain BL21(DE3) at 1.1 to 90 uM using bovine insulin as substrate preincubated for 1 hr followed by substrate addition in presence of glutathione; details: dose microM 1.1-90, time 1.0 hrs
Target sequence in this assay (P07237 18-508 limits assumed): as above

[7] = species on record: Homo sapiens; assay: Binding affinity to recombinant human wild-type N-terminal His-tagged PDIA1 C53S mutant expressed in Escherichia coli strain BL21(DE3) assessed as adduct formation at 100 uM measured after 30 mins in presence of DTT by Q-TOF MS analysis
[8] = system: U-87 MG; assay: Inhibition of colony formation in BSO-treated human U-87 MG cells at 0.3 to 30 uM measured after 10 to 14 days by crystal violet staining based assay; type: functional, cell-based; details: U-87MG ATCC, dose microM 0.3-30, time day 10-14
Procedure, shortened: (§2)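 U-87 MG cells pretreated with BSO for 24 hours before compound addition; read-out by colony formation assay.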

[9] = molecular target: T1, Protein disulfide-isomerase; assay: Inhibition of recombinant human wild-type N-terminal His-tagged PDIA1 expressed in Escherichia coli strain BL21(DE3) at 40 uM using bovine insulin as substrate preincubated for 1 hr followed by substrate addition relative to control
[10] = system: U-87 MG; assay: Cytotoxicity against human U-87 MG cells assessed as growth inhibition at 30 uM measured after 72 hrs by MTT assay relative to control; type: functional, U-87MG ATCC; details: read-out: GI
Procedure, shortened: (§3)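 Single-concentration screen: percent inhibition of cell growth at 30 μM in U-87 MG and MIA PaCa-2 cells by MTT.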

[11] = system: MIA PaCa-2; assay: Cytotoxicity against human MIA PaCa-2 cells assessed as growth inhibition at 30 uM measured after 72 hrs by MTT assay relative to control; type: functional; details: read-out: GI; procedure, shortened: as §3
[12] = molecular target: T1, Protein disulfide-isomerase; assay: Inhibition of recombinant human wild-type N-terminal His-tagged PDIA1 expressed in Escherichia coli strain BL21(DE3) using bovine insulin as substrate preincubated for 1 hr followed by substrate addition
Procedure, shortened: (§4)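 IC50 from dose-response curves; PDI reductase assay for enzyme, MTT in U-87 MG cells for cytotoxicity; mean ± SD of at least three independent experiments.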
Target sequence in this assay (P07237 whole entry): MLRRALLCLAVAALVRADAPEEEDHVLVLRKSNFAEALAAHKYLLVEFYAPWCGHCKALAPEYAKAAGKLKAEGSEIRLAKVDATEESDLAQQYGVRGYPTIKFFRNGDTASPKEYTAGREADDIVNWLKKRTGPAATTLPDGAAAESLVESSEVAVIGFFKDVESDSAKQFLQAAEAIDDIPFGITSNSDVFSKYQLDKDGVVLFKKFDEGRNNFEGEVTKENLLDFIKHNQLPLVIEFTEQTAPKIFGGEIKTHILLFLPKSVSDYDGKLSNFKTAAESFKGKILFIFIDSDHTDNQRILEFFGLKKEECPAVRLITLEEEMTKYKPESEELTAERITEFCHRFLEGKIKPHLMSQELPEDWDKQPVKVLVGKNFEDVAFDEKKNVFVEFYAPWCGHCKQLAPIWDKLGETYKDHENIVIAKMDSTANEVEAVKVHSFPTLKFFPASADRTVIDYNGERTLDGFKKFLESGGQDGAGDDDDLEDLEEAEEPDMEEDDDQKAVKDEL

[13] = system: Protein disulfide-isomerase (Homo sapiens), P07237 [H256A]; assay: Inhibition of recombinant human wild-type N-terminal His-tagged PDIA1 H256A mutant expressed in Escherichia coli strain BL21(DE3) using bovine insulin as substrate preincubated for 1 hr followed by substrate addition
[14] = system: U-87 MG; assay: Cytotoxicity against human U-87 MG cells assessed as growth inhibition measured after 72 hrs by MTT assay; type: functional, cell-based, U-87MG ATCC; procedure, shortened: as §4
[15] = molecular target: T1, Protein disulfide-isomerase; assay: Irreversible inhibition of recombinant human wild-type N-terminal His-tagged PDIA1 expressed in Escherichia coli strain BL21(DE3) at 400 uM using bovine insulin as substrate preincubated for 30 mins followed by 100-fold dilution substrate addition further incubated for 1 hr and subsequent substrate addition; details: time 1.5 hrs
[16] = molecular target: T1, Protein disulfide-isomerase; assay: Displacement of ANS from recombinant human wild-type N-terminal His-tagged PDIA1 expressed in Escherichia coli strain BL21(DE3) at 100 uM measured after 1 hr by fluorescence assay
[17] = molecular target: T1, Protein disulfide-isomerase; assay: Inhibition of recombinant human wild-type N-terminal His-tagged PDIA1 expressed in Escherichia coli strain BL21(DE3) at 10 uM using bovine insulin as substrate […]; procedure, shortened: as §1
[18] = system: U-87 MG; assay: Inhibition of colony formation in BSO-treated human U-87 MG cells at 0.3 to 10 uM measured after 10 to 14 days by crystal violet staining based assay; type: functional, cell-based; details: U-87MG ATCC, dose microM 0.3-10, time day 10-14; procedure, shortened: as §2
[19] = molecular target: T1, Protein disulfide-isomerase; assay: Binding affinity to recombinant human wild-type N-terminal His-tagged PDIA1 expressed in Escherichia coli strain BL21(DE3) assessed as increase in protein mass at 100 uM measured after 30 mins in presence of GSTO1 and GRP78 by Q-TOF MS analysis relative to control
Procedure, shortened: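 100 μM compound incubated 30 min with a mix of 10 μM PDI, 10 μM GSTO1 and 10 μM GRP78 (GRP78 as non-specific binding control); protein masses read by QTOF MS before/after.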

[20] = molecular target: T1, Protein disulfide-isomerase; assay: Displacement of PACMA57 from recombinant human wild-type N-terminal His-tagged PDIA1 expressed in Escherichia coli strain BL21(DE3) at 100 uM measured after overnight incubation by gel-based imaging analysis
[21] = molecular target: T1, Protein disulfide-isomerase; assay: Inhibition of recombinant human wild-type N-terminal His-tagged PDIA1 expressed in Escherichia coli strain BL21(DE3) at 10 uM using bovine insulin as substrate preincubated for 1 hr followed by substrate addition in absence of glutathione
[22] = molecular target: T1, Protein disulfide-isomerase; assay: Inhibition of recombinant human wild-type N-terminal His-tagged PDIA1 expressed in Escherichia coli strain BL21(DE3) at 10 to 40 uM using bovine insulin as substrate preincubated for 1 hr followed by substrate addition; details: dose microM 10-40, time 1.0 hrs
[23] = molecular target: T2, Albumin (Bos taurus, UniProt P02769); assay: Binding affinity to fetal bovine serum albumin at 20 uM measured after overnight incubation in presence of cell free DMEM medium by gel based assay; type: ADME; details: cattle
[24] = molecular target: T2, Albumin; assay: Binding affinity to fetal bovine serum albumin at 40 uM measured after 24 hrs in presence of human U-87 MG cells by Western blot analysis; type: ADME, cell-free; details: cattle
[25] = molecular target: T1, Protein disulfide-isomerase; assay: Binding affinity to PDIA1 in human U-87 MG cells at 40 uM measured after 24 hrs in presence of fetal bovine serum by Western blot analysis; type: cell-based
[26] = molecular target: T1, Protein disulfide-isomerase; assay: Binding affinity to PDIA1 in human U-87 MG cells at 10 uM measured after 24 hrs in absence of fetal bovine serum by coomassie staining GFP channel based assay; type: cell-based
[27] = molecular target: T1, Protein disulfide-isomerase; assay: Binding affinity to recombinant human wild-type N-terminal His-tagged PDIA1 expressed in Escherichia coli strain BL21(DE3) at 20 uM measured after 24 hrs in presence of BSA by SDS PAGE analysis
[28] = Drug uptake in human A 172 cell cytoplasm at 10 uM measured after 24 hrs by PDI antibody/DAPI staining based confocal microscopic analysis; type: ADME, subcellular; details: a 172, 24 h
[29] = Drug uptake in human A 172 cell endoplasmic reticulum at 10 uM measured after 24 hrs by PDI antibody/DAPI staining based confocal microscopic analysis; type: ADME, subcellular; details: a 172, 24 h
[30] = Drug uptake in human A 172 cell nucleus at 10 uM measured after 24 hrs by PDI antibody/DAPI staining based confocal microscopic analysis; type: ADME, subcellular; details: a 172, 24 h
[31] = system: U-87 MG; assay: Inhibition of colony formation in BSO-treated human U-87 MG cells at 0.3 to 3 uM measured after 10 to 14 days by crystal violet staining based assay; type: functional, cell-based; details: U-87MG ATCC, dose microM 0.3-3, time day 10-14; procedure, shortened: as §2
[32] = molecular target: T1, Protein disulfide-isomerase; assay: Binding affinity to PDIA1 in human U-87 MG cells at 5 uM measured after 24 hrs in presence of DTT by coomassie staining GFP channel based Western blot assay; type: cell-based
[33] = molecular target: T1, Protein disulfide-isomerase; assay: Binding affinity to PDIA1 in human U-87 MG cell lysates at 5 uM measured after 24 hrs by PAGE analysis; type: subcellular
[34] = molecular target: T2, Albumin; assay: Binding affinity to BSA at 100 uM measured after overnight incubation by coomassie staining GFP channel based Western blot assay; type: ADME, cell-free; details: cattle, serum

T2 sequence (P02769 whole entry): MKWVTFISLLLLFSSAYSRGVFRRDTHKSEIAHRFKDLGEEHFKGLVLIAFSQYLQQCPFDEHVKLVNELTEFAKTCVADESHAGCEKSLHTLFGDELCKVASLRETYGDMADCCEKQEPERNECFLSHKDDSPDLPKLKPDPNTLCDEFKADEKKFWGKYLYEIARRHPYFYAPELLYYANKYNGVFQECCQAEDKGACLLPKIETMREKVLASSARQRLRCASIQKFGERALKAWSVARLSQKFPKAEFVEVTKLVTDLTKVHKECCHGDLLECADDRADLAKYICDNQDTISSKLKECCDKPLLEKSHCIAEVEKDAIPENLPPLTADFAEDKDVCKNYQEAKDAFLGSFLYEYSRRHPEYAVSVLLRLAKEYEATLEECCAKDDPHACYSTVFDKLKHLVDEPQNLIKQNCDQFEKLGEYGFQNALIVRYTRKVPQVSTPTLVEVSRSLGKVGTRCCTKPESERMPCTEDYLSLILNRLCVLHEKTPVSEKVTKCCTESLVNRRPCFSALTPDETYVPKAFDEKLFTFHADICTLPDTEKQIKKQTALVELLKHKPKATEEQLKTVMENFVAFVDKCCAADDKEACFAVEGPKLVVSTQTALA
Sequence of Protein disulfide-isomerase (Homo sapiens), P07237 [H256A] (P07237 whole entry H256A): as the sequence (P07237 whole entry) above, with H256A counted along it

SMILES: C#CC(=O)N(c1ccc(OC)cc1OC)C(C(=O)NCC(=O)OCC)c1cccs1 (centres undefined)
ΔTm [1]: 0.18 °C
Ratio [2]: 2 10^2/M/s
inhibition [3]: inactive
inhibition [4]: inactive

SMILES: Oc1c(C(c2ccc(F)cc2)N2CCN(C(c3ccc(F)cc3)c3ccc4cncnc4c3O)CC2)ccc2cncnc12 (centres undefined)
Activity [5]: Active
inhibition [6]: Active
Activity [7]: Active
inhibition [8]: Active

SMILES: Oc1c(C(Nc2ccccn2)c2ccc(Cl)cc2)ccc2cccnc12 (centres undefined)
inhibition [9]: 50%
inhibition of growth at 30 µM [10]: > 40%
inhibition of growth at 30 µM [11]: > 40%
IC50 [12]: 170 nM
inhibition [13]: Active
IC50 [14]: 10.6 µM
ΔTm [1]: -0.05 °C
inhibition [15]: inactive
inhibition [16]: inactive
inhibition [3]: inactive
inhibition [4]: inactive
inhibition [17]: Active
inhibition [18]: Active

SMILES: Oc1c(C(c2ccc(F)cc2)N2CCNCC2)ccc2cncnc12 (centres undefined)
IC50 [12]: 1200 nM
Activity [5]: Active
inhibition [4]: 44%
inhibition [21]: 100%
Activity [7]: Active
inhibition [8]: inactive

SMILES: COc1cccc(C(c2ccc3cccnc3c2O)N2CCOCC2)c1OC (centres undefined)
inhibition of growth at 30 µM [10]: 74%
IC50 [12]: 390 nM
IC50 [14]: 33 µM

SMILES: COc1cccc(C(c2cc3c(cc2O)OCO3)N2CCOCC2)c1OC (centres undefined)
inhibition of growth at 30 µM [10]: 66%
IC50 [12]: 1060 nM
IC50 [14]: 32 µM
Activity [5]: Active
fold change (FC) [19]: 2
inhibition [15]: inactive

SMILES: CN(C)c1ccc(C(Nc2ncccn2)c2cc3c(cc2O)OCO3)cc1 (centres undefined)
inhibition [4]: 64%
inhibition [21]: 88%

SMILES: N#Cc1cccc(/C=C/C(=O)c2ccc(O)cc2)c1
ΔTm [1]: 1.55 °C
inhibition [16]: Active
inhibition [3]: inactive
inhibition [4]: inactive

SMILES: COC(=O)C1(C)c2[nH]c3ccccc3c2CCN1C(=O)CCl (centres undefined)
Ratio [2]: 1.7 10^2/M/s

SMILES: Oc1c(C(Nc2ccccc2)c2ccccc2)ccc2cccnc12 (centres undefined)
IC50 [12]: 110 nM
IC50 [14]: > 10 µM

More lines, main results first:

IC50 [12]: 690 nM
SMILES: Oc1c(C(c2ccc(F)cc2)N2CCCCC2)ccc2cccnc12 (centres undefined)
inhibition of growth at 30 µM [10]: 54%
IC50 [14]: 37 µM

IC50 [12]: > 30000 nM
Activity [19]: inactive
inhibition [20]: inactive
SMILES: Oc1cc2c(cc1C(c1ccc(F)cc1)N1CCCCC1)CCC2 (centres undefined)

inhibition [22]: inactive
Activity [23]: Active
Activity [24]: Active
Activity [25]: inactive
Activity [26]: inactive
Activity [27]: Active
Drug uptake [28]: Active
Drug uptake [29]: Active
Drug uptake [30]: Active
SMILES: CC1=CC(C)=[N+]2C1=C(c1ccc(NC(=O)c3ccc(C(c4cc5c(cc4O)OCO5)N4CCCCC4)cc3)cc1)c1c(C)cc(C)n1[B-]2(F)F (centres undefined)

inhibition [9]: 50%
IC50 [12]: 300 nM
inhibition [13]: Active
ΔTm [1]: -0.36 °C
Ratio [2]: 2.6 10^3/M/s
inhibition [20]: Active
inhibition [15]: Active
inhibition [16]: inactive
inhibition [3]: inactive
inhibition [4]: inactive
inhibition [17]: Active
SMILES: COc1ccc(C(c2cc3c(cc2O)OCO3)N2CCOCC2)cc1OC (centres undefined)
inhibition of growth at 30 µM [10]: > 40%
inhibition of growth at 30 µM [11]: > 40%
IC50 [14]: 18.3 µM
inhibition [31]: Active

IC50 [12]: 1370 nM
Activity [23]: Active
Activity [32]: inactive
Activity [33]: Active
Activity [34]: Not Active
Activity [27]: Active
Drug uptake [28]: Active
Drug uptake [29]: Active
Drug uptake [30]: Active
SMILES: CC1=CC(C)=[N+]2C1=C(c1ccc(C(=O)NCCNC(=O)c3ccc(C(c4cc5c(cc4O)OCO5)N4CCCCC4)cc3)cc1)c1c(C)cc(C)n1[B-]2(F)F (centres undefined)
